Screens deposited in PubChem by Johns Hopkins Ion Channel Center.
hERG rescue = compounds protecting human hERG from proarrhythmic drug block; Q12809; CHO-hERG, FluxOR thallium flux, dofetilide IC70 present; activation (rescue from dofetilide block), less the hit threshold, % at 10 µM; actives 0.51% (n = 310,000);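 active means activation above the mean of controls blocked by dofetilide plus 5 SD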;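 further: thallium influx through hERG after potassium depolarization seen as dye fluorescence rise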
KCNK9 block = human KCNK9 channel inhibition. HEK293 KCNK9, FluxOR thallium flux fluorescence; active compounds read low. B-score at 10 µM. actives 1.2% (n = 310,000);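 active means ratio B-score over 3 SD below the library mean, with starting fluorescence within 5 SD of its mean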;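 further: negative B-score means less thallium flux so channel inhibition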
Target sequence (Q9NPC2 whole entry, looked up): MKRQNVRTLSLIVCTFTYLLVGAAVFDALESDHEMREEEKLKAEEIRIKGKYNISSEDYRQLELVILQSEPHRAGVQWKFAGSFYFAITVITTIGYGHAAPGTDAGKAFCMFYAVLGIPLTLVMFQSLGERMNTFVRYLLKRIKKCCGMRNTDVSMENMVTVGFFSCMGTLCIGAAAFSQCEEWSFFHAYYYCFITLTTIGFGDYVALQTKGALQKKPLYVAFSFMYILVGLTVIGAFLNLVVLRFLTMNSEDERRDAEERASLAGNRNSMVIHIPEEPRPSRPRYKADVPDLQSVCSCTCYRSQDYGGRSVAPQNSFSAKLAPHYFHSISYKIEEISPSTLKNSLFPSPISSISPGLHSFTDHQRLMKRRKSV
KCNQ1 block = inhibitors of human KCNQ1 potassium channel; P51787; CHO-K1 KCNQ1, FluxOR thallium flux fluorescence; active compounds read high; B-score at 10 µM; actives 1.3% (n = 310,000); AID 2642;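 active means compounds whose thallium flux B-score, printed positive for inhibition, exceeds three library SD while starting fluorescence stays within three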;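 further: channel opened by potassium depolarization with thallium stimulus after 20 min compound exposure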
Kir21 inh = Kir2.1 (mouse) channel inhibition; P35561; HEK293-Kir2.1, FluxOR thallium flux fluorescence; active compounds read low; actives 0.85% (n = 310,000); B-score at 10 µM; AID 1672;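 active means fluorescence ratio B-score at or below minus 3 SD of library scores, with starting-brightness B-score within 2 SD, cut at about -4.2 in these data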;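 further: channel flux triggered by added potassium and thallium sulfate stimulus; B-score of peak minus minimum fluorescence over baseline after thallium stimulus; more negative B-score means stronger Kir2.1 block with less thallium influx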
KCNK3 inh = human KCNK3 channel inhibition, primary screen. O14649. CHO-KCNK3 thallium flux, FluxOR fluorescence; active compounds read low. B-score at 10 µM. actives 0.84% (n = 340,000);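 active means B-score under library mean minus 4 SD, starting fluorescence ratio at most library mean plus 5 SD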;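 further: more negative B-score means stronger inhibition of thallium flux through KCNK3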
KCNQ1 pot = human KCNQ1 channel potentiation or activation; P51787; actives 0.35% (n = 310,000); B-score at 10 µM; AID 2648; CHO-K1 KCNQ1, thallium flux FluxOR fluorescence; active compounds read high;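 active means fluorescence ratio B-score, a plate-corrected score, at least three library SD, with initial intensity B-score within 5 SD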
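Assay system: stable KCNQ1 CHO-K1 line; medium: assay buffer, equal DMSO in all wells; timing: 90 min dye loading and 20 min compound exposure, both at room temperature; technique: kinetic FluxOR thallium fluorescence, 10-s 1-Hz baseline, 110-s post-stimulus read; read-out basis: B score of baseline-normalized fluorescence ratio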
KCNK3 inh conf = confirmation of human KCNK3 two-pore domain potassium channel inhibitors; actives 99% (n = 2,400); CHO-KCNK3 thallium flux, FluxOR fluorescence; 0% buffer, 100% carvedilol maximal block; ratio percent of control, % at 10 µM; AID 651638; shares compounds with KCNK3 inh;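 active means ratio percent of control, averaged over triplicates, above buffer control mean plus 5 SD, cut at about 64% in these data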;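 further: ratio is the fluorescence rise from min to max over baseline after thallium stimulus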
KCNK3 noninduced = counter-screen for KCNK3 inhibitors: effect in non-induced cells. non-induced KCNK3 parental cells, FluxOR thallium flux; active compounds read low. thallium flux ratio (lower = more inhibition) at 10 µM. actives 40% (n = 2,400). AID 651747. shares compounds with KCNK3 inh;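 active means thallium flux ratio, averaged over three wells, more than 5 SD below the buffer control mean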;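 further: host cells are CHO cells without KCNK3 induction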
Hits are given with their value; n = inactive; x = no result shown. Most compounds without a hit are left out; they make up all but 3.7% or so of the library.

SMILES	hERG rescue	KCNK9 block	KCNQ1 block	Kir21 inh	KCNK3 inh	KCNQ1 pot	KCNK3 inh conf	KCNK3 noninduced
Cc1ccc2c(c1)C1CN(C)CCC1N2C(=O)c1cccc(S(=O)(=O)N(C)C)c1 (configuration not stated)	n	n	n	n	n	n	x	x
CCOc1ccc(CCNC(=O)c2nccnc2C(=O)O)cc1OCC	n	n	n	n	n	n	x	x
CCOC(=O)C1(C)C=C(Nc2ccc(NC(C)=O)cc2)C(=O)N1c1ccc(NC(C)=O)cc1 (configuration not stated)	n	n	n	n	n	n	x	x
CCOC(=O)c1cc(C)sc1NC(=O)CSC1=NCCS1	n	n	n	n	-12	n	119	n
COc1ccc(C(C)=O)cc1COC(=O)C(CO)NS(=O)(=O)c1ccc(Br)cc1 (configuration not stated)	n	n	n	n	n	n	x	x
O=C(c1ccc(COc2ccc3c(c2)CCC3)o1)N1CCN(c2ccccc2)CC1	n	n	n	n	n	n	x	x
CS(=O)(=O)N(CC(=O)Nc1ccc(Br)cc1)C1CCCCC1	n	n	n	n	n	n	x	x
Cc1cc(Cl)ccc1NC(=S)NCc1ccccc1	n	n	n	n	-9.54	n	87.0	n
CC(C)CNC(=O)c1cc2nc3c(c(C(F)(F)F)n2n1)CCc1ccccc1-3	n	n	n	n	-16.8	n	56.3	n
CCOC(=O)C1=C(C)NC2=C(C(=O)c3ccccc32)C1c1cccc2ccccc12 (configuration not stated)	n	n	n	n	-11	n	113	0.15
O=S(=O)(N1CCOCC1)n1nnc2ccccc21	n	n	n	n	n	n	x	x
CCN(CC)S(=O)(=O)c1ccc(NC(=O)c2cccs2)cc1	n	n	n	n	-10.5	n	82.7	n
COc1ccccc1NC(=O)c1ccc(-c2nn(C)c(=O)c3ccccc23)cc1	n	n	n	n	-9.9	n	96	n
COC(=O)C1CCN(c2nc3ccccc3nc2C(C#N)C(=O)OCC(C)C)CC1 (configuration not stated)	n	-6.8	n	n	n	n	117	0.15
COc1cccc(NC(=O)CN(C)C(=O)c2ccc(-c3cccc(C(F)(F)F)c3)o2)c1	n	n	n	n	n	n	x	x
O=C(Nc1cccc(NC(=O)c2ccccc2Cl)c1)c1ccco1	n	n	n	n	-8.7	n	98	n
S=C(NCc1ccncc1)Nc1cc(Cl)cc(Cl)c1	n	n	n	n	n	n	x	x
O=C(COC(=O)c1ccncc1)c1ccc(Cl)c(Cl)c1	n	n	n	n	n	n	x	x
O=C(CC(c1ccccc1)c1ccccc1O)NCc1ccccc1 (configuration not stated)	n	n	n	n	-8.84	n	95.3	n
CCOC(=O)C1CCN(C(=O)c2cc3cc(Br)ccc3oc2=O)CC1	n	n	n	n	n	n	x	x
O=C(COC(=O)c1cc(S(=O)(=O)N2CCCCC2)ccc1N1CCOCC1)c1ccccc1	n	n	n	n	n	n	x	x
O=C(Cn1c(=O)c2c(ncn2Cc2ccccc2)n(Cc2ccccc2)c1=O)N1CCCC1	n	n	n	n	n	n	x	x
O=C(CC(c1ccccc1)c1ccccc1)Nc1ccc(Cl)cn1	n	n	n	n	-8.9	n	109	n
S=c1[nH]nc(C2(c3ccccc3)CCCC2)o1	n	n	n	n	n	n	x	x
O=C(c1ccccc1)C1CCN(c2ncccc2[N+](=O)[O-])CC1	n	n	n	n	-8.81	n	84.7	n
SMILES	hERG rescue	KCNK9 block	KCNQ1 block	Kir21 inh	KCNK3 inh	KCNQ1 pot	KCNK3 inh conf	KCNK3 noninduced
COc1ccc2c(C)cc(N3CCN(c4ccc(F)cc4)CC3)nc2c1	n	n	n	n	-9.53	n	114.3	n
COc1ccc(OC)c(S(=O)(=O)n2cnc3cc(C)c(C)cc32)c1	n	n	n	n	-11.2	n	98.7	n
COc1cccc(C(=O)NCCSCc2ccccc2Cl)c1	n	n	n	n	-9.8	n	99	n
O=C(/C=C/c1ccc(O)c(O)c1)OCCc1ccccc1	n	n	n	n	-12.3	n	84.0	0.141
CCOC(=O)CSc1nc2ccccc2c(=O)n1CC	n	n	n	n	n	n	x	x
COc1cc(NC(=O)c2ccc(C)cc2C)ccc1NC(=O)c1cccs1	n	n	n	n	n	n	x	x
Cc1ccc(C(C(=O)NCC2CCCO2)N(C(=O)c2snc(C(N)=O)c2N)c2ccccc2F)o1 (configuration not stated)	n	n	n	n	n	n	x	x
O=C(c1cc2nc(-c3ccc(F)cc3)cc(C(F)(F)F)n2n1)N1CCCCC1c1cccnc1 (configuration not stated)	n	n	n	n	-10.9	n	120.7	0.142
O=C(Nc1ccc(Cl)cn1)c1ccc(Br)c(S(=O)(=O)N2CCCCC2)c1	n	-7.44	n	n	n	n	102.3	n
O=C(Cc1cccs1)N1CCN(S(=O)(=O)c2ccc(F)cc2)CC1	n	n	n	n	n	n	x	x
CCc1ccc(N2C(=O)C(Cl)=C(N3CCCCCC3)C2=O)cc1	n	-7.08	n	n	n	n	116.7	0.15
COCCN(C)Cc1nc(C(c2ccccc2)c2ccccc2)no1	n	n	n	n	n	n	x	x
COc1ccc(S(=O)(=O)Nc2ccccc2C(=O)N2CCOCC2)cc1C	n	n	n	n	n	n	x	x
COC(=O)c1cccc(N2C(=O)C(Cl)=C(N3CCOCC3)C2=O)c1	n	n	n	n	-9.73	n	66.7	n
CC(c1cccs1)N(Cc1ccco1)C(=S)Nc1ccccc1Cl (configuration not stated)	n	n	n	n	-8.96	n	106.7	n
COc1ccc(OC)c(-c2csc(NC(=O)C3=COCCO3)n2)c1	n	n	n	n	-9.09	n	91.0	n
OCCNc1nc(-c2ccccc2)nc2c1oc1ccccc12	n	n	n	n	n	n	x	x
COc1ccccc1-c1c(-c2ccc(OCC(=O)NN)cc2O)n[nH]c1C(F)(F)F	n	n	n	n	n	n	x	x
COc1ccccc1-c1c(C)oc2c(CN3CCN(CCO)CC3)c(O)ccc2c1=O	n	n	n	n	-19.8	n	59.0	n
Cn1nc(C(=O)NCCc2ccc(S(N)(=O)=O)cc2)c2ccccc2c1=O	n	n	n	n	n	n	x	x
COc1ccc(CNCCc2ccccc2)cc1OCC(N)=O	n	n	n	n	n	n	x	x
Cn1cc([N+](=O)[O-])c(C(=O)Nc2cc(Oc3ccccc3)cc([N+](=O)[O-])c2)n1	n	n	n	n	n	n	x	x
O=C(C[C@@H]1C/C=C/CC[C@H](Cc2ccc(F)cc2)C(=O)OC[C@@H](Cc2ccccc2)NC1=O)N[C@H](CO)Cc1ccccc1	x	x	x	x	n	x	x	x
